From publication PMC6634314 (Cell chemical biology, 2019)

Tests used:
LIMK1 = LIMK1 (Homo sapiens, UniProt P53667); assay: MIB washout assay; type: binding; conditions: H23 cells, 1 μM 4h, MIB pulldown ratio SM1-71/SM1-71-R
EPHA10 = assay: MIB washout assay; type: binding, Human; conditions: H23 cells, 1 μM 4h, MIB pulldown ratio SM1-71/SM1-71-R
GAK [1] = target: T1, GAK (Homo sapiens, UniProt O14976); assay: MIB washout assay; type: binding; conditions: H23 cells, 1 μM 4h, MIB pulldown ratio SM1-71/SM1-71-R
T1 sequence (O14976 1-1311): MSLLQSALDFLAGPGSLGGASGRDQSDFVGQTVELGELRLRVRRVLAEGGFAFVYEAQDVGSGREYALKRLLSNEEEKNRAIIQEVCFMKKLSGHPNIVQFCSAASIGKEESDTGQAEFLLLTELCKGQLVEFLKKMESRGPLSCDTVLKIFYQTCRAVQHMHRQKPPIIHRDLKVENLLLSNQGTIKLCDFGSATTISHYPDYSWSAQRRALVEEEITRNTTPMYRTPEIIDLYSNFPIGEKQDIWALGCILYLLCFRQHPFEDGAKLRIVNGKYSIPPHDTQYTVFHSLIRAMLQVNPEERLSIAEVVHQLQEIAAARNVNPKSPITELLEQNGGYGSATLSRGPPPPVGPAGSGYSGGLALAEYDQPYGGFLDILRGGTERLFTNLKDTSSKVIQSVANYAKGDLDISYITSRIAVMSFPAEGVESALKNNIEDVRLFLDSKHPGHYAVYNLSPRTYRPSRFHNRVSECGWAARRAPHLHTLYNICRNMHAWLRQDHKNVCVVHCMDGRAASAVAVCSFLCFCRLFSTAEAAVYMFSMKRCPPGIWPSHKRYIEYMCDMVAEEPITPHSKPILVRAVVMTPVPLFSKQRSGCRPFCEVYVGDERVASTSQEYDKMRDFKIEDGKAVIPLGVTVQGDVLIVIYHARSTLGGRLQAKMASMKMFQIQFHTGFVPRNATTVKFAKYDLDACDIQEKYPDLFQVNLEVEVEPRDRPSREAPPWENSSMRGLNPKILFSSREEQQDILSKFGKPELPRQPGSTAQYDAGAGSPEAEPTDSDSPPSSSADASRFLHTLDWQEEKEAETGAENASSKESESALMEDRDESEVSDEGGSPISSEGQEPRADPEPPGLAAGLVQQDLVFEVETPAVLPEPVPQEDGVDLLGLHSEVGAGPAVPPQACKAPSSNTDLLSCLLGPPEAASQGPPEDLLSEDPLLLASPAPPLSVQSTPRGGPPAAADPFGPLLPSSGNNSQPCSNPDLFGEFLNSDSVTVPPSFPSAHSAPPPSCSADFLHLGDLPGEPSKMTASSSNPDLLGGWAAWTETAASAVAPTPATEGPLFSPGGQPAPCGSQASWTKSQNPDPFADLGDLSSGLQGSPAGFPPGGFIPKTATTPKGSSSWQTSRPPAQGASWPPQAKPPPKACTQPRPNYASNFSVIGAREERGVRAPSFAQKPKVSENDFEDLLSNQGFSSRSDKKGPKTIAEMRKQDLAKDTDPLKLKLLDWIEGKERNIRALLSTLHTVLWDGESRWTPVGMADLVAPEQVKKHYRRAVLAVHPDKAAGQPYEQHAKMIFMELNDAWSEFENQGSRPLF

SRC [2] = target: T2, SRC (Homo sapiens, UniProt P12931); assay: mass shift assay; type: binding; conditions: incubated 4 and 24h
In short: (§1)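 Kinase protein at 0.12 mM in 10 mM HEPES pH 7.5, 500 mM NaCl, incubated with 0.2 mM test compound at 4°C for 4 h and 24 h. Samples were diluted in 0.1% formic acid and desalted on a C3 pre-column. ESI-TOF was run in positive mode at 120 V, and intact mass was obtained by deconvolution to detect the adduct.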
Target sequence in this assay (P12931 whole entry, species assumed): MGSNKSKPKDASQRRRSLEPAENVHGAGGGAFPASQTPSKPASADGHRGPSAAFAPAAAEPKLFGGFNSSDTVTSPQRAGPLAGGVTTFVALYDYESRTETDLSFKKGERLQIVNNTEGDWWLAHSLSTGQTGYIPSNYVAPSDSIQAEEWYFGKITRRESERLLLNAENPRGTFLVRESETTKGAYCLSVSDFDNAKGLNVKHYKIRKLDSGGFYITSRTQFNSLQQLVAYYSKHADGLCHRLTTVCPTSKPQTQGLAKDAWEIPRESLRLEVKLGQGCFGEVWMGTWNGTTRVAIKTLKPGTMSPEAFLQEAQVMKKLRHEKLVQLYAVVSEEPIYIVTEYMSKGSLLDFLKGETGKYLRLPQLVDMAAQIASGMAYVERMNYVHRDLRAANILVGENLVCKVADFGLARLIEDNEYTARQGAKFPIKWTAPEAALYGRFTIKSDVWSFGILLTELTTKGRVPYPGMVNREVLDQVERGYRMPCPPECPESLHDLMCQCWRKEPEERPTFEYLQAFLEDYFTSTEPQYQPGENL

PKMYT1 = assay: MIB washout assay; type: binding, Human; conditions: H23 cells, 1 μM 4h, MIB pulldown ratio SM1-71/SM1-71-R
EPHB2 = assay: MIB washout assay; type: binding, Human; conditions: H23 cells, 1 μM 4h, MIB pulldown ratio SM1-71/SM1-71-R
TNIK = assay: MIB washout assay; type: binding, Human; conditions: H23 cells, 1 μM 4h, MIB pulldown ratio SM1-71/SM1-71-R
STK16 = assay: MIB washout assay; type: binding, Human; conditions: H23 cells, 1 μM 4h, MIB pulldown ratio SM1-71/SM1-71-R
GAK [3] = target: T1, GAK; assay: mass shift assay; type: binding; conditions: incubated 4 and 24h
In short: as §1

YES1 = YES1 (Homo sapiens, UniProt P07947); assay: MIB dose-dependent kinase inhibition assay; type: binding; conditions: read-out: IC50 in the MIB assay, H23 cell lysate, overnight 4°C
Sequence of YES1 (P07947 whole entry): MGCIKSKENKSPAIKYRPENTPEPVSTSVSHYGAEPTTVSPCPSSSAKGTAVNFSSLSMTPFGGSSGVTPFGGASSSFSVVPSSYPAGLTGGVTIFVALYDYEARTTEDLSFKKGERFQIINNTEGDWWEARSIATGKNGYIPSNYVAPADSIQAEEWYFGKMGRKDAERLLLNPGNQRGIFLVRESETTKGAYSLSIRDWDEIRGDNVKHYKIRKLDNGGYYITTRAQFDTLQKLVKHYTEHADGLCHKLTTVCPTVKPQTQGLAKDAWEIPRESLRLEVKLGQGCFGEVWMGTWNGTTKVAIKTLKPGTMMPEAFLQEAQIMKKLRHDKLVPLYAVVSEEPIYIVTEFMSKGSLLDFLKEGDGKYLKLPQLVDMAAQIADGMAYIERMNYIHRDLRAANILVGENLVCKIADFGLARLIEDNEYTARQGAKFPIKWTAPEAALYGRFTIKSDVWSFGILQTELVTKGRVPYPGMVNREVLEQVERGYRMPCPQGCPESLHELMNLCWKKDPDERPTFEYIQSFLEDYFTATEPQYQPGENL

TEC = assay: MIB washout assay; type: binding, Human
WEE1 = assay: MIB washout assay; type: binding, Human; conditions: H23 cells, 1 μM 4h, MIB pulldown ratio SM1-71/SM1-71-R
FGFR1 = assay: MIB washout assay; type: binding, Human; conditions: H23 cells, 1 μM 4h, MIB pulldown ratio SM1-71/SM1-71-R
SRC [4] = target: T2, SRC; assay: MIB dose-dependent kinase inhibition assay; type: binding; conditions: read-out: IC50 in the MIB assay, H23 cell lysate, overnight 4°C
Target sequence in this assay (P12931 whole entry): as the sequence (P12931 whole entry, species assumed) above

CDK9 = assay: MIB washout assay; type: binding, Human; conditions: H23 cells, 1 μM 4h, MIB pulldown ratio SM1-71/SM1-71-R
[5] = test system: H23-KRAS^G12C non-small cell lung cancer (NSCLC) cell line; assay: proliferation assay; type: cell-based, Human
In short: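 NSCLC lines were mycoplasma-tested and treated with various concentrations of test compound for 72 h. Cell viability was then measured by CellTiter-Glo luminescence.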

EIF2AK3 = assay: MIB washout assay; type: binding, Human; conditions: H23 cells, 1 μM 4h, MIB pulldown ratio SM1-71/SM1-71-R
CSNK1A1 = assay: MIB washout assay; type: binding, Human; conditions: H23 cells, 1 μM 4h, MIB pulldown ratio SM1-71/SM1-71-R
TK2 = assay: MIB washout assay; type: binding, Human; conditions: H23 cells, 1 μM 4h, MIB pulldown ratio SM1-71/SM1-71-R
MAPK3 = assay: MIB washout assay; type: binding, Human; conditions: H23 cells, 1 μM 4h, MIB pulldown ratio SM1-71/SM1-71-R
PRKDC = assay: MIB washout assay; type: binding, Human; conditions: H23 cells, 1 μM 4h, MIB pulldown ratio SM1-71/SM1-71-R
MAPK1 = MAPK1 (Homo sapiens, UniProt P28482); assay: mass shift assay; type: binding; conditions: incubated 4 and 24h
Sequence of MAPK1 (P28482 whole entry, species assumed): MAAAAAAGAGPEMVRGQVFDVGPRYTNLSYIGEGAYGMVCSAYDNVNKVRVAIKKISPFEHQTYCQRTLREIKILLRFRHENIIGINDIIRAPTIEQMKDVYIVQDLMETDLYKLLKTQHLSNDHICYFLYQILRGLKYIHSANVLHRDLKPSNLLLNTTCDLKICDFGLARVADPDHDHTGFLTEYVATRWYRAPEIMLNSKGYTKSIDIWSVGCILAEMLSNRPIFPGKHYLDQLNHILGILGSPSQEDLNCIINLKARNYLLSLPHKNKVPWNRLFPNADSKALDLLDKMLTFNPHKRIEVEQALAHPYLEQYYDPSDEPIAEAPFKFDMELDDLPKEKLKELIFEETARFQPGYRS
In short: as §1

Sequence of LIMK1 (P53667 whole entry): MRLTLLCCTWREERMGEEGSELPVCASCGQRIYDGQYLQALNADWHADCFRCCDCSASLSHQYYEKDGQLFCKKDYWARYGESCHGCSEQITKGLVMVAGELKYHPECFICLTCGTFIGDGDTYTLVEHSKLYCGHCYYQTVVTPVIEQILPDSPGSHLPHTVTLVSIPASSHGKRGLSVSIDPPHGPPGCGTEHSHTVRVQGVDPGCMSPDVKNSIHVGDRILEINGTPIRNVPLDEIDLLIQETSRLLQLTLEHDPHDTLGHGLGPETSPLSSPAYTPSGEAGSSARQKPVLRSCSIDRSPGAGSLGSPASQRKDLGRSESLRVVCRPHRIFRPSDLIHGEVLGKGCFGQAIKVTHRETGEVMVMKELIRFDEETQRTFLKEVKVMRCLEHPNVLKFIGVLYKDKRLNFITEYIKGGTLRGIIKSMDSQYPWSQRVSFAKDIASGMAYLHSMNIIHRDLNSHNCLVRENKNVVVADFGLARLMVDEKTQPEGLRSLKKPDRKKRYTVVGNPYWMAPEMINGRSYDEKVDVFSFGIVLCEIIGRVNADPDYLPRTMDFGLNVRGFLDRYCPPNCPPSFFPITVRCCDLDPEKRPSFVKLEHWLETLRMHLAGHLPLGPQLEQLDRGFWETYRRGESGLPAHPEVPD

C=CC(=O)Nc1ccccc1Nc1nc(Nc2ccc(N3CCN(C)CC3)cc2)ncc1Cl [SM1-71]
BI-0h (LIMK1; 0h post-washout): 0.21
BI-6h (LIMK1; 6h post-washout): 0.23
BI-0h (EPHA10; 0h post-washout): 0.72
BI-6h (EPHA10; 6h post-washout): 0.63
BI-0h (GAK [1]; 0h post-washout): 0.07
BI-6h (GAK [1]; 6h post-washout): 0.04
covalent adduct formation (mass shift) (SRC [2]): formed covalent adducts
BI-0h (PKMYT1; 0h post-washout): 0.47
BI-6h (PKMYT1; 6h post-washout): 0.8
BI-0h (EPHB2; 0h post-washout): 0.7
BI-6h (EPHB2; 6h post-washout): 0.5
BI-0h (TNIK; 0h post-washout): 0.67
BI-6h (TNIK; 6h post-washout): 0.74
BI-0h (STK16; 0h post-washout): 0.51
BI-6h (STK16; 6h post-washout): 0.76
covalent adduct formation (mass shift) (GAK [3]): formed covalent adducts
IC50 (YES1): < 10 nM
BI-0h (TEC; H23 cells, 1 μM 4h, 0h post-washout, MIB pulldown ratio SM1-71/SM1-71-R): 1.02
BI-6h (TEC; H23 cells, 1 μM 4h, 6h post-washout, MIB pulldown ratio SM1-71/SM1-71-R): 1.43
Binding (TEC; class from BI 0h and 6h): Strongly Reversible (BI0h,6h greater than 1 suggesting a strong preference for reversible mode of inhibition)
BI-0h (WEE1; 0h post-washout): 0.98
BI-6h (WEE1; 6h post-washout): 0.63
BI-0h (FGFR1; 0h post-washout): 0.45
BI-6h (FGFR1; 6h post-washout): 0.42
IC50 (SRC [4]): < 10 nM
BI-0h (CDK9; 0h post-washout): 0.46
BI-6h (CDK9; 6h post-washout): 0.96
growth inhibitory effects ([5]; H23-KRAS^G12C cells (Fig. S2)): strong growth inhibitory effects
IC50 ([5]; proliferation assays, H23-KRAS^G12C cells (Fig. S2A)): 400 nM
BI-0h (EIF2AK3; 0h post-washout): 0.8
BI-6h (EIF2AK3; 6h post-washout): 0.66
BI-0h (CSNK1A1; 0h post-washout): 0.91
BI-6h (CSNK1A1; 6h post-washout): 0.74
BI-0h (TK2; 0h post-washout): 0.83
BI-6h (TK2; 6h post-washout): 0.95
BI-0h (MAPK3; 0h post-washout): 0.62
BI-6h (MAPK3; 6h post-washout): 0.54
BI-0h (PRKDC; 0h post-washout): 0.76
BI-6h (PRKDC; 6h post-washout): 0.77
covalent adduct formation (mass shift) (MAPK1): formed covalent adducts
